Assay results reported in ChEMBL document CHEMBL1144441, “Identification of a novel cardenolide (2''-oxovoruscharin) from Calotropis procera and the hemisynthesis of novel derivatives displaying potent in vitro antitumor activities and high in vivo tolerance: structure-activity relationship analyses” (J Med Chem, 2005).

Tests used:
[1] = test system: A549; test: Concentration required for 50% growth inhibition of human A549 cancer cell lines after 3 days of culture; assay type: functional, cell-based; conditions: A549, 72 h
Procedure, shortened: (§1)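 MTT overall-growth assay on the five lines. Cells were plated for 24 h at 10 000–40 000 cells/mL, depending on cell type. Nine concentrations from 10^-9 to 10^-5 M in semilog steps were applied for 72 h. Formazan was read at 570 nm against a 630 nm reference, in sextuplicate. IC50 = concentration reducing overall growth by 50% versus untreated control.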

[2] = test system: U373 MG; test: Concentration required for 50% growth inhibition of human U373 cancer cell lines after 3 days of culture; assay type: functional, cell-based, U-373MG ATCC; conditions: 72 h; procedure, shortened: as §1
[3] = test system: LoVo; test: Concentration required for 50% growth inhibition of human LoVo cancer cell lines after 3 days of culture; assay type: functional, cell-based; conditions: 72 h; procedure, shortened: as §1
[4] = test system: Mus musculus; test: Maximum tolerated dose after intraperitoneal administration in mouse (period of 28 days); not determined; assay type: functional
Procedure, shortened: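 Healthy, non-tumour-bearing B6D2F1 mice given one acute intraperitoneal dose, three mice per dose group, doses 5, 10, 20, 40, 80, 120 and 160 mg/kg. Survival and body weight followed for 28 days after injection. MTD is the highest single dose causing no deaths over the period.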

[5] = Concentration required for 50% growth inhibition of human Hs 683 cancer cell lines after 3 days of culture; assay type: functional, cell-based; conditions: 72 h; procedure, shortened: as §1
[6] = test system: HCT-15; test: Concentration required for 50% growth inhibition of human HCT-15 cancer cell lines after 3 days of culture; assay type: functional, cell-based; conditions: HCT-15, 72 h; procedure, shortened: as §1

Work on `CC(=O)CCC(=O)OC[C@]12C[C@H]3OC4(O)[C@@H](O[C@H](C)C[C@@]45NC(=O)CS5)O[C@@H]3C[C@@H]1CC[C@@H]1[C@@H]2CC[C@]2(C)[C@@H](C3=CC(=O)OC3)CC[C@]12CO` (stereo partly specified) yielded an IC50 [1] of 463 nM, an IC50 [2] of 3230 nM and an IC50 [3] of 3000 nM. It also gave an MTD [4] of 20 mg/kg, an IC50 [5] of 758 nM and an IC50 [6] of 3240 nM.
